Reference: ChEMBL document CHEMBL1821604, “Anticancer activity and cDNA microarray studies of a (RS)-1,2,3,5-tetrahydro-4,1-benzoxazepine-3-yl]-6-chloro-9H-purine, and an acyclic (RS)-O,N-acetalic 6-chloro-7H-purine” (Eur J Med Chem, 2011)

Legend:
Type in all cases: functional
HT-29 [1] = assay: Down regulation of RAB3D gene expression in human HT-29 cells at IC50 after 48 hrs by cDNA microarray technique relative to control
MCF7 [2] = assay: Upregulation of MGC32020 gene expression in human MCF7 cells at IC50 after 48 hrs by cDNA microarray technique relative to control
HT-29 [3] = assay: Upregulation of PMP22 gene expression in human HT-29 cells at IC50 after 48 hrs by cDNA microarray technique relative to control
HT-29 [4] = assay: Down regulation of TMEM27 gene expression in human HT-29 cells at IC50 after 48 hrs by cDNA microarray technique relative to control
MCF7 [5] = assay: Down regulation of FLJ22955 gene expression in human MCF7 cells at IC50 after 48 hrs by cDNA microarray technique relative to control
Method in brief: (§1)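 Cells (8 × 10⁶) were cultured in DMEM with 10% heat-inactivated FBS at 37 °C under 5% CO₂. They were exposed for 48 h to compound at its IC₅₀, with DMSO-treated parallel cultures as controls (final DMSO ≤0.1% v/v). Total RNA was isolated by trizol/chloroform phase separation, RNeasy column cleanup and on-column DNase, then quantified by OD260/OD280. Expression was profiled by cDNA microarray relative to control.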

HT-29 [6] = assay: Upregulation of COL3A1 gene expression in human HT-29 cells at IC50 after 48 hrs by cDNA microarray technique relative to control
HT-29 [7] = assay: Upregulation of NAV1 gene expression in human HT-29 cells at IC50 after 48 hrs by cDNA microarray technique relative to control
HT-29 [8] = assay: Down regulation of SCD4 gene expression in human HT-29 cells at IC50 after 48 hrs by cDNA microarray technique relative to control
HT-29 [9] = assay: Down regulation of COL11A1 gene expression in human HT-29 cells at IC50 after 48 hrs by cDNA microarray technique relative to control
Method in brief: (§2)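 8 × 10⁶ cells exposed 48 h to compound at its IC50 concentration; total RNA isolated with trizol/chloroform and RNeasy columns including on-column DNase step; RNA quantified by OD 260/280; DMSO-treated cultures as control.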

HT-29 [10] = assay: Down regulation of GNRHR2 gene expression in human HT-29 cells at IC50 after 48 hrs by cDNA microarray technique relative to control; method in brief: as §1
MCF7 [11] = assay: Upregulation of PPIL4 gene expression in human MCF7 cells at IC50 after 48 hrs by cDNA microarray technique relative to control
HT-29 [12] = assay: Down regulation of MGC35130 gene expression in human HT-29 cells at IC50 after 48 hrs by cDNA microarray technique relative to control
MCF7 [13] = assay: Down regulation of CORO2B gene expression in human MCF7 cells at IC50 after 48 hrs by cDNA microarray technique relative to control; method in brief: as §2
MCF7 [14] = assay: Upregulation of BTBD12 gene expression in human MCF7 cells at IC50 after 48 hrs by cDNA microarray technique relative to control
MCF7 [15] = assay: Down regulation of SLC16A7 gene expression in human MCF7 cells at IC50 after 48 hrs by cDNA microarray technique relative to control
HT-29 [16] = assay: Upregulation of Beta4GalNAc-T4 gene expression in human HT-29 cells at IC50 after 48 hrs by cDNA microarray technique relative to control
MCF7 [17] = assay: Down regulation of KIF3B gene expression in human MCF7 cells at IC50 after 48 hrs by cDNA microarray technique relative to control; method in brief: as §1
HT-29 [18] = assay: Down regulation of HTN1 gene expression in human HT-29 cells at IC50 after 48 hrs by cDNA microarray technique relative to control; method in brief: as §1
MCF7 [19] = assay: Upregulation of ZNF141 gene expression in human MCF7 cells at IC50 after 48 hrs by cDNA microarray technique relative to control
HT-29 [20] = assay: Down regulation of PGLYRP4 gene expression in human HT-29 cells at IC50 after 48 hrs by cDNA microarray technique relative to control
MCF7 [21] = assay: Upregulation of GALNT13 gene expression in human MCF7 cells at IC50 after 48 hrs by cDNA microarray technique relative to control
HT-29 [22] = assay: Down regulation of ARL10B gene expression in human HT-29 cells at IC50 after 48 hrs by cDNA microarray technique relative to control; method in brief: as §2
HT-29 [23] = assay: Down regulation of ANP32D gene expression in human HT-29 cells at IC50 after 48 hrs by cDNA microarray technique relative to control; method in brief: as §2
HT-29 [24] = assay: Upregulation of UNC5B gene expression in human HT-29 cells at IC50 after 48 hrs by cDNA microarray technique relative to control
HT-29 [25] = assay: Down regulation of OR4K15 gene expression in human HT-29 cells at IC50 after 48 hrs by cDNA microarray technique relative to control
HT-29 [26] = assay: Down regulation of AQP3 gene expression in human HT-29 cells at IC50 after 48 hrs by cDNA microarray technique relative to control; method in brief: as §2
HT-29 [27] = assay: Down regulation of SLC22A1 gene expression in human HT-29 cells at IC50 after 48 hrs by cDNA microarray technique relative to control
HT-29 [28] = assay: Down regulation of TAF5L gene expression in human HT-29 cells at IC50 after 48 hrs by cDNA microarray technique relative to control
HT-29 [29] = assay: Down regulation of HNRPA2B1 gene expression in human HT-29 cells at IC50 after 48 hrs by cDNA microarray technique relative to control; method in brief: as §1
HT-29 [30] = assay: Upregulation of CDH15 gene expression in human HT-29 cells at IC50 after 48 hrs by cDNA microarray technique relative to control
MCF7 [31] = assay: Down regulation of TDGF1 gene expression in human MCF7 cells at IC50 after 48 hrs by cDNA microarray technique relative to control
MCF7 [32] = assay: Upregulation of SCGB1D2 gene expression in human MCF7 cells at IC50 after 48 hrs by cDNA microarray technique relative to control
MCF7 [33] = assay: Upregulation of ST3GAL1 gene expression in human MCF7 cells at IC50 after 48 hrs by cDNA microarray technique relative to control
HT-29 [34] = assay: Down regulation of BENE gene expression in human HT-29 cells at IC50 after 48 hrs by cDNA microarray technique relative to control; method in brief: as §2
HT-29 [35] = assay: Down regulation of STK19 gene expression in human HT-29 cells at IC50 after 48 hrs by cDNA microarray technique relative to control
MCF7 [36] = assay: Down regulation of CNIH3 gene expression in human MCF7 cells at IC50 after 48 hrs by cDNA microarray technique relative to control; method in brief: as §2
HT-29 [37] = assay: Upregulation of LAMP3 gene expression in human HT-29 cells at IC50 after 48 hrs by cDNA microarray technique relative to control
HT-29 [38] = assay: Down regulation of HSPA1A gene expression in human HT-29 cells at IC50 after 48 hrs by cDNA microarray technique relative to control; method in brief: as §1

COC(CN(c1ccccc1CO)S(=O)(=O)c1ccccc1[N+](=O)[O-])n1cnc2ncnc(Cl)c21 (racemic)
fold change (FC) (HT-29 [1]): -2.24 | fold change (FC) (MCF7 [2]): 2.09 | fold change (FC) (HT-29 [3]): 2.54 | fold change (FC) (HT-29 [4]): -2.99 | fold change (FC) (MCF7 [5]): -2.65 | fold change (FC) (HT-29 [6]): 4.72 | fold change (FC) (HT-29 [7]): 2.06 | fold change (FC) (HT-29 [8]): -2.25 | fold change (FC) (HT-29 [9]): -2.03 | fold change (FC) (HT-29 [10]): -2.03 | fold change (FC) (MCF7 [11]): 2.4 | fold change (FC) (HT-29 [12]): -2.05 | fold change (FC) (MCF7 [13]): -2.01 | fold change (FC) (MCF7 [14]): 3.24 | fold change (FC) (MCF7 [15]): -2.27 | fold change (FC) (HT-29 [16]): 3.08 | fold change (FC) (MCF7 [17]): -2.14 | fold change (FC) (HT-29 [18]): -2.1 | fold change (FC) (MCF7 [19]): 4.04 | fold change (FC) (HT-29 [20]): -2.02

O=C(OCC1c2ccccc2-c2ccccc21)N1CC(n2cnc3c(Cl)ncnc32)OCc2ccccc21 (racemic)
fold change (FC) (MCF7 [21]): 3.23 | fold change (FC) (HT-29 [22]): -2.27 | fold change (FC) (HT-29 [23]): -2.8 | fold change (FC) (HT-29 [24]): 2.42 | fold change (FC) (HT-29 [25]): -3.6 | fold change (FC) (HT-29 [26]): -2.53 | fold change (FC) (HT-29 [27]): -2.27 | fold change (FC) (HT-29 [28]): -2.18 | fold change (FC) (HT-29 [29]): -2.33 | fold change (FC) (HT-29 [30]): 2.06 | fold change (FC) (MCF7 [31]): -3 | fold change (FC) (MCF7 [32]): 6.02 | fold change (FC) (MCF7 [33]): 6.38 | fold change (FC) (HT-29 [34]): -2.14 | fold change (FC) (HT-29 [35]): -2.34 | fold change (FC) (MCF7 [36]): -3.32 | fold change (FC) (HT-29 [37]): 2.91 | fold change (FC) (HT-29 [38]): -2.2
